ERAP1 inh – ERAP1 (human) enzyme inhibition; Q9NZ08; recombinant ERAP1, Leu-AMC fluorescence, 60 min; inhibition, % at 10.7 µM; hit rate 0.15% among 340,000;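 active means mean replicate inhibition of at least 30%, or all replicates individually reaching that 30% level; inactive means mean below 30% and not every replicate reaching it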;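 further: 0% = neutral control wells and 100% = L-leucinethiol positive control wells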
Target sequence (Q9NZ08 whole entry, looked up): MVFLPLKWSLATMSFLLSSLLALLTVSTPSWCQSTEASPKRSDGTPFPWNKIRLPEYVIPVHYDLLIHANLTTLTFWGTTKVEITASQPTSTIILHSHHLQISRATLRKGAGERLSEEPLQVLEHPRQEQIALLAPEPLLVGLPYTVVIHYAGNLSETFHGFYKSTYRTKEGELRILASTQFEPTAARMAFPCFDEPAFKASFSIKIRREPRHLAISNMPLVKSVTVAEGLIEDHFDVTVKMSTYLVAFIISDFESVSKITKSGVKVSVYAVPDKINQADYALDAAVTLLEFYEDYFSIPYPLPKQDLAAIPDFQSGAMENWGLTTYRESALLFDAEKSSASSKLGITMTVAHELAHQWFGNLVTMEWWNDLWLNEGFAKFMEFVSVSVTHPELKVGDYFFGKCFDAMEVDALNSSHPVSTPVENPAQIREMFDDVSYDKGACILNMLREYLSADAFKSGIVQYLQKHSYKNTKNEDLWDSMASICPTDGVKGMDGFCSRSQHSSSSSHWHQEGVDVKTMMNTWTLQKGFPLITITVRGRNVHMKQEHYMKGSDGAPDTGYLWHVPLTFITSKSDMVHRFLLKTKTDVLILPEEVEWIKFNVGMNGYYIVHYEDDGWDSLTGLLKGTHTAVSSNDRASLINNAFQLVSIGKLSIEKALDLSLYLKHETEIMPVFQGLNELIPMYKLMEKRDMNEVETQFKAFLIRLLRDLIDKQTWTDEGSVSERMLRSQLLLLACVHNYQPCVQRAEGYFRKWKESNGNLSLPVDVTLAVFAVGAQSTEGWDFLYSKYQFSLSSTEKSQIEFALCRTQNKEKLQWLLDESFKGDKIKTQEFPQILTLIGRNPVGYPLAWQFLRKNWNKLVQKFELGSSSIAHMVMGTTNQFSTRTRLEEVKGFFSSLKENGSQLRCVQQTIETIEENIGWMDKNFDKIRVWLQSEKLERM
CAL PDZ FP-1 – inhibitors of human CAL PDZ peptide binding; Q9HD26; purified CAL PDZ, TMR-peptide fluorescence polarization, 1 h; inhibition, % at 24.9 µM; hit rate 0.92% among 300,000;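 active means mean inhibition of at least 30% with at least half of replicates also reaching 30%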;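 further: 0% = DMSO neutral control and 100% = excess unlabeled competitor peptide PRC23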
CAL PDZ FP-2 – blocks peptide binding to human CAL PDZ domain. purified CAL PDZ, TMR-peptide fluorescence polarization, 1 h. inhibition, % at 20 µM. hit rate 0.02% among 330,000;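 active means highest replicate inhibition of at least 40%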;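 further: plate controls were DMSO neutral control wells for no effect and unlabeled competitor peptide control wells for full effect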
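Control set: unlabelled peptide and DMSO controls / Material: purified CerCALP PDZ construct / Timing: 1 h incubation at room temperature before polarization reading / Doses: 20 µM, one dose / Detection: fluorescence polarization (mP)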
DENV2 CPE – DENV2-induced cell death inhibition | DENV2-infected cells, cytopathic effect rescue, plate reader | CPE inhibition, % at 9.99 µM | hit rate 1.7% among 350,000 | AID 651640; in the data active means CPE inhibition above about 20%, passing the limit was not always enough; tested in BHK-21 cells;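 further: 0% = median of neutral control wells and 100% = median of positive control wells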
SIRT5 block – sirtuin-5 (human) deacylase inhibition. Q9NXA8. Purified SirT5, succinyl-peptide AMC, trypsin-coupled fluorescence. inhibition, % at 15 µM. hit rate 1.1% among 330,000. AID 652115; in the data active means inhibition above about 15%
S100A4 inh HTS – S100A4-myosin IIA interaction inhibition; P26447; S100A4/TAMRA-MyoIIA peptide fluorescence polarization; inhibition, % at 10.7 µM; hit rate 0.14% among 360,000; AID 652163;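 active means mean inhibition of at least 70% across replicates, with every replicate also reaching that level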
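assay system = human S100A4 monomer with TAMRA-labelled myosin IIA peptide | also added = labelled myosin peptide probe, 5 nM | incubation = 5 min between mix addition and reading | control set = DMSO and TFP controls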
An asterisk follows results filed as active. An excerpt weighted towards active compounds, which were near 2.9% of everything screened.

For C[C@@H]1CN([C@H](C)CO)S(=O)(=O)c2ccc(/C=C/c3ccccc3)cc2O[C@@H]1CN(C)C(=O)c1ccc2c(c1)OCO2 the results were ERAP1 inh 1, DENV2 CPE -1, SIRT5 block 23* and S100A4 inh HTS -22.
For O=C(Nc1ccc(F)cc1)N1C[C@H]2[C@@H](c3ccccc31)[C@@H](CO)N2Cc1ccccc1Cl the results were ERAP1 inh 1, DENV2 CPE 30*, SIRT5 block 1 and S100A4 inh HTS -6.
CCOc1ccc(Nc2nc3cc(S(=O)(=O)CC)ccc3o2)cc1 was read as CAL PDZ FP-1 -6, CAL PDZ FP-2 0, DENV2 CPE 5, SIRT5 block 18* and S100A4 inh HTS -4.
Screening Cc1ccc(S(=O)(=O)Nc2ccccc2C(=O)N2CCN(C)CC2)cc1 returned ERAP1 inh 2, CAL PDZ FP-1 44*, CAL PDZ FP-2 1, DENV2 CPE 1, SIRT5 block -6 and S100A4 inh HTS 0.
For C[C@H](CO)N1C[C@H](C)[C@@H](CN(C)Cc2ccncc2)OCCCC[C@H](C)Oc2ccc(N(C)C)cc2C1=O the results were ERAP1 inh 3, DENV2 CPE 31*, SIRT5 block 0 and S100A4 inh HTS 1.
O=C(NCCCN1CCOCC1)[C@@H]1[C@@H](CO)[C@@H]2Cn3c(cccc3=O)[C@H]1N2C(=O)C1CCCC1 was read as ERAP1 inh 1, DENV2 CPE inconclusive, SIRT5 block 1 and S100A4 inh HTS 2.
`O=C(C[C@@H]1C=C[C@@H](NC(=O)CC2CC2)[C@@H](CO)O1)NCc1ccc(Cl)cc1` gave ERAP1 inh -8, DENV2 CPE 5, SIRT5 block 2 and S100A4 inh HTS 5.
For COc1cccc(C(=O)Nc2c3c(nn2-c2ccccc2C)CS(=O)C3)c1OC (centres undefined) the results were CAL PDZ FP-1 3.
CCCN(CC(=O)Nc1ccccc1C)C(=O)COc1c(Cl)cccc1Cl was read as ERAP1 inh -1, CAL PDZ FP-1 -2, CAL PDZ FP-2 -2, DENV2 CPE 2, SIRT5 block 2 and S100A4 inh HTS 3.
`CC(=O)Nc1ccc2c(c1)C(=O)N(C)[C@H]1CC[C@H](CC(=O)Nc3cccc(C(C)C)c3)O[C@@H]1CO2` gave ERAP1 inh 0, DENV2 CPE 108*, SIRT5 block -2 and S100A4 inh HTS 4.
For COCC(=O)Nc1ccc2c(c1)C(=O)N(C)[C@H]1CC[C@@H](CC(=O)Nc3ccccc3)O[C@H]1CO2 the results were ERAP1 inh -2, DENV2 CPE -2, SIRT5 block 7 and S100A4 inh HTS 17.
O=S(=O)(NCc1ccc2c(c1)OCO2)c1ccccc1F was read as ERAP1 inh -1, CAL PDZ FP-1 -8, CAL PDZ FP-2 0, DENV2 CPE -3, SIRT5 block 22* and S100A4 inh HTS -3.
Screening C[C@H]1CCCCO[C@H](CN(C)C(=O)Nc2ccccc2)[C@@H](C)CN([C@@H](C)CO)C(=O)c2cc(N(C)C)ccc2O1 returned ERAP1 inh -5, DENV2 CPE -12, SIRT5 block 3 and S100A4 inh HTS -47.
Cc1ccc(N=C2NC(=O)/C(=C/c3cccnc3)S2)c(C)c1 was read as ERAP1 inh 1, CAL PDZ FP-1 -2, CAL PDZ FP-2 -2, DENV2 CPE 6, SIRT5 block 2 and S100A4 inh HTS 1.
Screening O=C([C@H]1[C@H](CO)[C@H]2Cn3c(ccc(C4=CCCC4)c3=O)[C@@H]1N2C(=O)c1cccnc1)N1CCOCC1 returned ERAP1 inh -1, DENV2 CPE 19, SIRT5 block -3 and S100A4 inh HTS 0.
For CO[C@H]1CN(C)C(=O)c2ccc(NS(=O)(=O)CC(F)(F)F)cc2OC[C@H](C)N(Cc2cccnc2)C[C@@H]1C the results were ERAP1 inh 2, DENV2 CPE 12, SIRT5 block 14 and S100A4 inh HTS -20.
C[C@@H]1CN([C@@H](C)CO)C(=O)Cc2cc(NC(=O)Nc3ccccc3)ccc2O[C@H]1CN(C)Cc1ccc(Cl)c(Cl)c1 was read as ERAP1 inh 8, DENV2 CPE 38*, SIRT5 block 5 and S100A4 inh HTS -6.
CC1(C)Oc2ccc3ccc(=O)oc3c2-c2cnoc21 was read as ERAP1 inh 56*, CAL PDZ FP-1 -2, CAL PDZ FP-2 0, DENV2 CPE 3 and S100A4 inh HTS -1.
Screening C[C@@H]1CCCCO[C@H](CN(C)C(=O)c2ccccc2)[C@@H](C)CN([C@H](C)CO)C(=O)c2cc(NS(C)(=O)=O)ccc2O1 returned ERAP1 inh -1, DENV2 CPE -3, SIRT5 block 0 and S100A4 inh HTS -30.
Screening CC(=O)N(C)C[C@@H]1Oc2ncc(-c3ccccc3C)cc2C(=O)N([C@@H](C)CO)C[C@@H]1C returned ERAP1 inh -2, DENV2 CPE -11, SIRT5 block -1 and S100A4 inh HTS -6.
`CCN(C(=O)CSc1nnc(NCCOC)s1)c1c(N)n(Cc2ccccc2)c(=O)[nH]c1=O` gave ERAP1 inh -1, CAL PDZ FP-1 -4, CAL PDZ FP-2 -1, DENV2 CPE 69*, SIRT5 block -3 and S100A4 inh HTS 13.
`Cc1ccc(S(=O)(=O)Nc2ccc3c(c2)nc(CCN2CCOCC2)n3C)cc1` gave CAL PDZ FP-1 32*, CAL PDZ FP-2 -2, DENV2 CPE -4, SIRT5 block 2 and S100A4 inh HTS -4.
For C[C@@H]1CCCCO[C@@H](CN(C)S(C)(=O)=O)[C@H](C)CN([C@H](C)CO)C(=O)c2cc(NC(=O)Nc3ccc4c(c3)OCO4)ccc2O1 the results were ERAP1 inh 0, DENV2 CPE 5, SIRT5 block -4 and S100A4 inh HTS 10.
For CC(=O)n1nc(-c2ccccc2)nc1NCc1cccs1 the results were ERAP1 inh -1, CAL PDZ FP-1 72*, CAL PDZ FP-2 8, SIRT5 block -1 and S100A4 inh HTS -1.
CCN(CCn1cccn1)C(=O)c1cc(COc2ccccc2SC)on1 was read as ERAP1 inh -1, CAL PDZ FP-1 -4, CAL PDZ FP-2 -1, DENV2 CPE -4, SIRT5 block -1 and S100A4 inh HTS -4.
C[C@H]1CN([C@@H](C)CO)C(=O)c2cc(NC(=O)Nc3ccc(C(F)(F)F)cc3)ccc2O[C@H]1CN(C)Cc1ccc(Cl)c(Cl)c1 was read as ERAP1 inh -1, DENV2 CPE inconclusive, SIRT5 block 6 and S100A4 inh HTS -3.
CN1c2ccc(C#Cc3cccnc3)cc2[C@@H]2[C@@H](CCN2S(=O)(=O)c2ccccc2F)[C@@H]1CO was read as ERAP1 inh 1, DENV2 CPE -18, SIRT5 block -26 and S100A4 inh HTS 120*.

High-throughput results from PubChem BioAssay.
